Where two headings read alike, the source gives them in different places.
Columns and labels:
[1] = Cell viability by MTT assay; assay type: cell-based, Felis catus; conditions: cat (Felis catus), fcwf-4 cells
In short: (§1)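 fcwf-4 cells grown in DMEM with 5% FBS, penicillin/streptomycin, 5% CO2, 37 °C; 20,000 cells/well seeded, 24 h at 37 °C to confluence. Test compounds (in DMSO or double distilled water), twofold serially diluted, applied 72 h. MTT ([…]) 4 h at 37 °C, lysis overnight at room temperature, absorbance 570/655 nm. Viability = treated/untreated OD × 100; CC50 = 50% viability reduction; triplicate.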

fcwf-4 cells = test: Cell viability by MTT assay; assay type: cell-based, Felis catus; conditions: for Cytotoxic effect under the tested concentrations: three days of treatment, Fig. 1; for CC50: fcwf-4 cells, 72 h, MTT
In short: as §1

SARS-CoV = conditions: read-out: IC50 on SARS-CoV; cited from earlier work
[2] = test system: FCoV (NTU156) in fcwf-4 cells; test: microbe, parasite or virus in culture; assay type: cell-based, feline coronavirus
[3] = 9 clinical healthy FCoV-shedding cats, 6.25 mg to 50 mg/kg/day per os, preliminary
[4] = test system: FCoV (NTU156) in fcwf-4 cells; assay type: cell-based, feline coronavirus

| Compound | CC50 at 72 h [1] | Cytotoxic effect under the tested concentrations (fcwf-4 cells) | other results |
| --- | --- | --- | --- |
| Nc1nc2c(ncn2COCCO)c(=O)[nH]1 [Acyclovir, acyclovir] | ≥ 888 µM | – | – |
| COC(=O)N[C@H](C(=O)N[C@@H](Cc1ccccc1)[C@@H](O)CN(Cc1ccc(-c2ccccn2)cc1)NC(=O)[C@@H](NC(=O)OC)C(C)(C)C)C(C)(C)C [Atazanavir, atazanavir] | 48.6 µM | dramatic cytotoxic effect | – |
| O=C1Nc2ccc(Cl)cc2[C@@](C#CC2CC2)(C(F)(F)F)O1 [Efavirenz, efavirenz] | 52.1 µM | dramatic cytotoxic effect | – |
| Cc1cc(O)c2c(c1)C(=O)c1cc(O)cc(O)c1C2=O [Emodin, emodin] | 67.4 µM | dramatic cytotoxic effect | – |
| O=c1[nH]c(=O)n([C@H]2C[C@H](O)[C@@H](CO)O2)cc1I [Idoxuridine, idoxuridine] | ≥ 141 µM | – | – |
| CC(C)(C)NC(=O)[C@@H]1CN(Cc2cccnc2)CCN1C[C@@H](O)C[C@@H](Cc1ccccc1)C(=O)N[C@H]1c2ccccc2C[C@H]1O [Indinavir, indinavir] | ≥ 70.2 µM | – | – |
| Nc1ccn([C@@H]2CS[C@H](CO)O2)c(=O)n1 [Lamivudine, lamivudine] | ≥ 27.3 µM | – | – |
| Cc1c(O)cccc1C(=O)N[C@@H](CSc1ccccc1)[C@H](O)CN1C[C@H]2CCCC[C@H]2C[C@H]1C(=O)NC(C)(C)C [Nelfinavir, nelfinavir] | 11.5 µM | dramatic cytotoxic effect | IC50 (SARS-CoV): 0.048 µM; IC50 ([2]; Alphacoronavirus 1, 72 h): 8.19 µM; Side effects (e.g., diarrhea or nausea) [3]: no obviously side effects; Number of CPE foci compared with untreated groups [4]: significantly inhibited the number of CPE foci; Induction of CPE foci ([4]; only the highest concentration, 9.41 μM, P < 0.001, […]): significantly blocked the induction of CPE foci |
| Cc1ccnc2c1NC(=O)c1cccnc1N2C1CC1 [Nelvirapine, nelvirapine] | – | – | CC50 (fcwf-4 cells): ≥ 46.9 µM |
| CN(C)CCCN1c2ccccc2Sc2ccccc21 [Promazine, promazine] | ≥ 0.1 µM | – | – |
| NC(=O)c1ncn([C@@H]2O[C@H](CO)[C@@H](O)[C@H]2O)n1 [Ribavirin, ribavirin] | ≥ 409 µM | – | – |
| CC(C)(C)NC(=O)[C@@H]1C[C@@H]2CCCC[C@@H]2CN1C[C@@H](O)[C@H](Cc1ccccc1)NC(=O)[C@H](CC(N)=O)NC(=O)c1ccc2ccccc2n1 [Saquinavir, saquinavir] | 95.8 µM | dramatic cytotoxic effect | – |
| Cc1cn([C@H]2C=C[C@@H](CO)O2)c(=O)[nH]c1=O [Stavudine, stavudine] | ≥ 55.8 µM | – | – |
| Galanthus nivalis agglutinin | – | – | IC50 [2]: 8.8e-06 µM; CC50 (fcwf-4 cells): ≥ 0.00192 µM; Inhibition of CPE foci, concentration-dependence ([4]; all four concentrations, […]): strong inhibitory activities at all four concentrations |

From paper PMC7114315 (Antiviral Research, 2010)
